Series [1] deals with T1, uPAR (Homo sapiens, UniProt Q03405). Put plainly: Fluorescence polarization, displacement of AE147-FAM peptide from uPAR. It counts as binding. Put shortly:
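Test compound was serially diluted in DMSO, then in PBS with 0.01% Triton X-100 (final 100 µM to 0.046 µM). It was preincubated at least 15 min with uPAR before AE147-FAM peptide was added. Final levels were 320 nM uPAR, 100 nM peptide and 2% DMSO. Polarization was read at ex 485/em 530 nm in duplicate. Peptide-only and uPAR + peptide controls were run in quadruplicate.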
A general note: Polarisation of emitted light reports the rotation of a fluorescent probe.

Series [2] concerns the target T2, uPAR•uPAATF interaction (Homo sapiens, UniProt Q03405). Put plainly: Microtiter-based ELISA for uPAR•uPAATF. It counts as binding. The method, boiled down:
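Wells were coated with uPA_ATF (2 µg·mL⁻¹ in PBS, 2 h, 4 °C) and blocked 1 h at room temperature. Purified uPAR lacking the GPI anchor (75 nM, PBS with 0.025% Triton X-100) was added with test compound for 30 min. Compound was screened at 50 µM or titrated 100 to 0.4 µM, with 1% DMSO final. After washing, bound uPAR was detected by biotinylated anti-uPAR antibody (1 h), streptavidin-HRP (20 min) and TMB/H₂O₂ with H₂SO₄ stop; n = 2.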
A general note: In an ELISA, binding on a coated surface is turned into a signal by an enzyme label.

For series [3], the target named is T2, uPAR•uPAATF interaction. It counts as binding.
For series [4], the target named is T1, uPAR. Put plainly: Isothermal titration calorimetry of 7 against purified uPAR. The format is binding. For orientation: ITC needs no label: the signal is the heat of the interaction.
Series [5] deals with VTN•uPAR•uPAATF interaction (Homo sapiens, UniProt Q03405). Put plainly: Microtiter-based ELISA for uPAR•VTN. The format is binding. Put shortly: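 Full-length VTN (5 µg·mL⁻¹, carbonate buffer pH 9.6) was coated 12 h at 4 °C, then blocked 1 h at room temperature. Wells received 120 nM uPAR•uPA_ATF complex in PBS with 0.01% Triton X-100 plus test compound for 60 min. Compound was screened at 50 µM or titrated 100 to 0.4 µM, with 1% DMSO final. Bound uPAR was detected by biotinylated anti-uPAR antibody (1 h), streptavidin-HRP (20 min) and TMB/H₂O₂ with H₂SO₄ stop; n = 2.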

The target of series [6] is uPAR•uPA binding on HEK-293-uPAR cells (Homo sapiens, UniProt Q03405). Put plainly: FACS analysis of FITC-conjugated uPA binding to HEK-293-uPAR cells. It counts as cell-based. The following applies: read-out: inhibition of uPA-FITC binding to uPAR (FACS).
The subject of series [7] is MDA-MB-231 cells. Put plainly: Boyden Matrigel invasion chamber assay. The format is cell-based. The following applies: Homo sapiens, MDA-MB-231, 16 h, read-out: IC50 for MDA-MB-231 cell invasion. Put shortly:
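MDA-MB-231 cells were serum-starved 4 h. Matrigel inserts had fibronectin (30 ng µl⁻¹) coated on the underside overnight at 4 °C and were equilibrated 2 h in serum-free medium. The upper chamber received 5 × 10⁴ cells in 0.1% FBS medium with test compound or 1% DMSO. The lower chamber held 10% FBS medium with the same compound. After 16 h at 37 °C, invaded cells were methanol-fixed, hematoxylin-stained and counted in ten 200× fields; n = 3.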

A further series can be described thus: MTT cell viability assay. The format is cell-based, human. The following applies: human, MDA-MB-231 cells. Put shortly: (§1)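 MDA-MB-231 cells were grown in DMEM with 10% FBS and 1% penicillin/streptomycin at 37 °C, 5% CO₂. Cells (10⁴/well) were plated overnight, then treated 3 days with test compound or DMSO control. MTT (20 µl of 5 mg/ml) was added for 2 h at 37 °C. Viable cells were quantified by absorbance at 570 nm with 630 nm reference.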

In series [8] the test system is MDA-MB-231 cells. Kind of series: MTT cell viability assay. The format is cell-based, human. The following applies: MDA-MB-231, 100 µM. The method, boiled down: as §1
For series [9], the system named is FAK phosphorylation in MDA-MB-231 cells. Put plainly: Western blot for phospho-FAK. The format is cell-based, human. Put shortly:
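MDA-MB-231 lysates were made in RIPA buffer with protease and phosphatase inhibitors. Thirty micrograms of protein were resolved on 10% SDS-PAGE and transferred to nitrocellulose. Blots were probed overnight at 4 °C for total FAK, phospho-FAK (Y397) or actin. Dye-conjugated anti-mouse or anti-rabbit secondaries were detected by infrared fluorescence imaging.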

Series [10] concerns Rac1 activation in MDA-MB-231 cells. Kind of series: Rac1 pull-down assay. The format is cell-based, human.
Series [11] addresses T1, uPAR. Kind of series: Saturation transfer difference. It counts as binding. The following applies: 438 µM 7, uPAR 50 fold less.

Read-outs that look alike come from different tables or passages of the source.

T1 sequence (Q03405 23-305 limits assumed): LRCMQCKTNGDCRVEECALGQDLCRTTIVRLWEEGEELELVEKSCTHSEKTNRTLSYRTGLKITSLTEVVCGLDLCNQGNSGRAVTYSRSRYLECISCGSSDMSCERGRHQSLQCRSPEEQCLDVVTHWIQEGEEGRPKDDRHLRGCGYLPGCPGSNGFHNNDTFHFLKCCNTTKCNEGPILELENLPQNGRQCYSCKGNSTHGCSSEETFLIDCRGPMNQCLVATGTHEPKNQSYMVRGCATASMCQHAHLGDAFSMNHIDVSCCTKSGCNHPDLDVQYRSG
T2 sequence (Q03405 23-305 limits assumed): as above
uPAR•uPA binding on HEK-293-uPAR cells, sequence (Q03405 23-305 limits assumed): as above
VTN•uPAR•uPAATF interaction, sequence (Q03405 23-305 limits assumed): as above

With `CCCCCCOc1cccc(N2C(=O)C(O)=C(C(=O)c3ccccc3)C2c2ccc(CC)cc2)c1` (stereo not drawn) [Compound 1, 4-benzoyl-5-(4-ethylphenyl)-1-(3-(hexyloxy)phenyl)-3-hydroxy-1H-pyrrol-2(5H)-one], affinity on uPAR [1] was put at a Ki of 4.2 µM. The IC50 (in general, the midpoint of a concentration-inhibition curve) on uPAR•uPAATF interaction [2] was determined as 58 µM.

As for `Cc1ccc(N2C(=O)C(O)=C(C(=O)c3ccc(Cl)cc3)C2c2cccc(F)c2)cc1Br` (stereo not drawn) [Compound 7, 1-(3-bromo-4-methylphenyl)-4-(4-chlorobenzoyl)-5-(3-fluorophenyl)-3-hydroxy-1H-pyrrol-2(5H)-one], the IC50 at uPAR•uPAATF interaction [2] (IC50 for inhibition of uPAR•uPAATF interaction (ELISA), 75 nM uPAR, immobilized uPAATF) was found to be 18 µM; at uPAR•uPAATF interaction [3], 12.9 µM; in [5], 32.8 µM; in the series on MDA-MB-231 cells [7] it was 35 µM. The dissociation constant (Kd) (usually the equilibrium constant for the complex coming apart) on uPAR [4] was 17.2 µM. In addition, the “enthalpy (ΔH) (ITC)” value on uPAR [4] (25 °C) was -6.4 kcal/mol. Besides, on uPAR [4] (25 °C), the “entropy (ΔS) (ITC)” value was found to be 0.01 kcal/mol. Further, in [6], the inhibition (as a rule, how much of the control response was suppressed) at 100 µM was approximately 40%. Also, the viability – broadly, a read-out of living cells in per cent, often relative to untreated cells – at 3 days, 100 µM in the series “MTT cell viability assay” is more than 80%. The cytotoxicity result in the series on MDA-MB-231 cells [8] is on record as “not cytotoxic”. In addition, the “FAK phosphorylation at Y397” value in series [9] is “significantly inhibited”. In [10], the Rac1 activation result was “inhibited Rac1 activation in a concentration-dependent manner”. For the same compound, the “direct binding to uPAR (STD-NMR and ITC)” value on uPAR [11] was “binds directly to uPAR”.

Values taken from publication PMC4654616 (ACS chemical biology, 2015).
